N-glyco inh: N-linked glycosylation inhibition. D54 ERlucT glycosylation luciferase reporter, 24 h; percent of 100 nM tunicamycin response. reporter increase, % at 12.5 µM. hit rate 0.23% among 360,000;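 active = mean luciferase reporter signal, scaled so untreated is 0 and the glycosylation-blocking control 100, at or above a set limit in every replicate; inconclusive = mean reaches the limit but not every replicate does; inactive = mean below the limit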;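 note: luciferase carries N-glycosylation sites so blocking glycosylation raises the light; 0% = median of neutral control wells and 100% = median of 100 nM tunicamycin wells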
T cell HTS: T cell immune modulation candidate; response (vesicle binding), % at 7 µM; hit rate 0.068% among 330,000; 2C CD8+ T cell-vesicle binding, flow cytometry; hits give low values;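 active = response, share of CD8 T cells binding vesicles, and their 90th percentile fluorescence all below set limits, cut at about 80% in these data, passing the limit was not always enough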;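 note: values below 100% mean blocked vesicle binding to the CD8+ T cells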
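System: murine 2C transgenic CD8+ T lymphocytes; also added: QL9-loaded Drosophila micro-vesicles; times: binding 1.5 h at 37 °C; measured by: flow cytometry, PE anti-B7-1 (FL2) versus Alexa647 anti-CD8 (FL8), PFA-fixed; control set: Peptide-free naked vesicles (low) and QL9 vesicles with 0.7% DMSO vehicle (high)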
ALR H2O2 inh: human ALR oxidase inhibition via reduced H2O2; P55789; purified ALR, DTT oxidation, H2O2 HRP-luminol luminescence; inhibition, % (no concentration beside the values); hit rate 3.8% among 290,000; AID 485317;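 active = mean replicate inhibition above about 79%, with every replicate also reaching it, limit read from the data; inconclusive = only one of the two criteria met; inactive = mean below limit and not every replicate reaching it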
Target sequence (P55789 whole entry, looked up): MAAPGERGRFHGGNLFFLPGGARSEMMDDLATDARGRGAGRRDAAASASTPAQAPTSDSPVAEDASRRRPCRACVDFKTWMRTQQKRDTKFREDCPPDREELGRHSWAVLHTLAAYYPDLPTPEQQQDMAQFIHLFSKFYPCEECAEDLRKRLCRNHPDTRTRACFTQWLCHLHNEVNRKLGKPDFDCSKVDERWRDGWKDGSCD
Numbers without * were called inactive; i = inactive; u = inconclusive; x = not tested or not shown. Shown is part of a subset that was picked to be rich in hits.

SMILES	N-glyco inh	T cell HTS	ALR H2O2 inh
Cc1nc(NS(=O)(=O)c2ccccc2)sc1NC(=O)Nc1ccc(Cl)cc1	1	77	74
CCOc1ccc(CC(=O)N2CCN=C2SC)cc1	-1	374	-4
O=C(O)CSc1c(-c2cccs2)[nH]c2ccccc12	5	157	99*
Cc1ccc(OCc2cc(C(=O)NC3CCc4ccccc43)no2)cn1 (stereo not drawn)	0	297	-2
Cc1cc(C)nc(OC(C(=O)O)C(OCCc2ccccc2)(c2ccc(F)cc2)c2ccc(F)cc2)n1 (stereo not drawn)	0	411	-43
CCN(CC)c1ccc(/C=N/Nc2ccc(C)cc2)c(O)c1	3	304	45
CCN(c1ccc(C)cc1)S(=O)(=O)c1nnc(NC(=O)c2ccco2)s1	0	232	59
O=[N+]([O-])c1cc(S(=O)(=O)C(F)(F)F)ccc1Sc1nc2ccccc2[nH]1	68*	130	91*
CCN1CCN(Cc2ccc(NC(=O)Nc3ccc(SC)cc3)cc2)CC1	-7	214	96*
CC(=O)Nc1cccc(-c2csc(N)n2)c1	4	127	98*
O=C(NCc1ccco1)C1CC(c2ccc(C(F)(F)F)cc2)=NO1 (stereo not drawn)	23	177	2
Cc1cc(SCC(=O)c2ccc(O)c(O)c2)n2nc(C)c(-c3ccccc3)c2n1	1	172	96*
COc1ccccc1N1CCN(C(CNC(=O)c2ccco2)c2cccnc2)CC1 (stereo not drawn)	0	445	40
CC1(Cc2ccccc2F)C(=O)Nc2c(Cl)ccc(Cl)c21 (stereo not drawn)	-2	x	x
COc1ccc(CN(C)C(=O)CCN(c2ccccc2)S(=O)(=O)c2ccc(C)cc2)c(OC)c1	-6	257	0
CC(C)NC(=O)CSc1c2c(nc3ccccc13)CCCC2	3	422	76*
Cc1ccsc1/C=C1/SC(N2CC(C)OC(C)C2)=NC1=O (stereo not drawn)	9	246	99*
Cc1c(NC(=O)CSCc2ccc(Cl)cc2Cl)cccc1C(=O)O	2	551	98*
COc1ccc(C(=O)NCCOc2ccccc2Cl)c(OC)c1OC	-1	181	-4
COc1ccc(NC(=S)Nc2ccc3nccnc3c2)cc1	-2	387	-42
COc1ccc(NC(=O)C2CCN(c3ncnc4c3nc3n4CCCCC3)CC2)cc1Cl	1	164	0
NC(=S)Nc1ccc(Oc2ccc(NC(N)=S)cc2)cc1	-1	335	99*
CN1CCN(CCCNC(=O)c2cn(C)c3ccc(S(=O)(=O)N(C)C)cc3c2=O)CC1	2	103	-2
COc1ccc(C#Cc2cccc(-c3nc(C(=O)NCc4ccc(Oc5ccccc5)cc4)cc4c3[C@@H](CCO)N(S(=O)C(C)(C)C)C4)c2)cc1OC (stereo partly drawn)	-5	x	x
CC(=O)/C(=N/Nc1cccc(C)c1)N1CCOCC1	3	632	99*
SMILES	N-glyco inh	T cell HTS	ALR H2O2 inh
COc1cc(NC(=O)CCN2CCN(c3ccccc3OC)CC2)cc(OC)c1	1	x	x
CC(=O)C[C@H]1c2ccccc2S(=O)(=O)N1c1ccccc1	2	312	9
CCC(C)(C)n1nnnc1CN1CCN(c2ccc(OC)cc2)CC1	1	448	94*
Nc1ccc(NC(=S)Nc2ccccc2)cc1	2	191	39
CCN(CC)c1cc(CS(=O)c2ccccc2)nc(-c2ccccc2)n1 (stereo not drawn)	-6	448	14
NC(=O)CSc1nc(O)cc(=O)n1-c1ccccc1	1	311	-3
O=C1c2ccccc2NC(c2ccc(O)c(O)c2)N1c1ccccc1Cl (stereo not drawn)	-3	192	100*
COc1ccccc1C1c2[nH]c3ccccc3c2C[C@H]2C(=O)N(C3CCN(Cc4ccccc4)CC3)CC(=O)N12 (stereo partly drawn)	-5	154	-11
Cc1cc(C)c(NC(=S)N(C)C)c(C)c1	0	203	0
COc1cccc(-c2nc(CS(=O)(=O)CC(=O)Nc3c(C)cccc3C)c(C)o2)c1	-1	321	11
CN1c2ccccc2Sc2cc(N)ccc21	-2	138	95*
COc1ccc(CNC(=O)C2CCCN(Cc3nc(-c4cccc(C)c4)oc3C)C2)cc1 (stereo not drawn)	-4	91	-7
COc1cc(NC(=O)c2ccc3c(SCC(=O)O)c4c(nc3c2)CCC4)cc(OC)c1OC	1	471	-5
C[C@@H]1C[C@H]2[C@@H]3C[C@H](F)C4=CC(=O)C=C[C@]4(C)[C@@]3(Cl)[C@@H](O)C[C@]2(C)[C@H]1C(=O)COC(=O)C(C)(C)C	-1	107	-1
COc1cc2c(cc1OC)C(c1cc3cc(C)ccc3[nH]c1=O)N(C(=O)c1ccco1)CC2 (stereo not drawn)	2	232	-4
CCCN(C(=O)CSCc1ccccc1C)c1c(N)n(Cc2ccccc2)c(=O)[nH]c1=O	-2	121	3
Cc1cc(Cl)ccc1OC(C)C(=O)NN1C(=O)c2ccccc2C1=O (stereo not drawn)	-1	177	-3
Cc1ccccc1NC(=O)/C(=C/c1ccco1)c1ccccc1	2	495	83*
Clc1cnc(N/N=C/c2cccs2)c(Cl)c1	3	357	86*
COc1ccc(/C=N/NC(=O)CCOc2ccccc2C)cc1OC	2	465	43
CN(C)c1ccc(NC(=O)CC2NCCNC2=O)cc1 (stereo not drawn)	3	400	99*
O=C(CSc1nc2ccccc2c(=O)[nH]1)c1ccc(O)c(O)c1	-1	657	99*
CCOc1ccc(CCNC(=O)CS(=O)(=O)Cc2nc(-c3ccc(OC)cc3)oc2C)cc1	2	566	72
Cc1ccc(-n2c(SCC(=O)N3CC(=O)Nc4ccccc43)nc3ccccc3c2=O)cc1	-5	239	98*
CC1=Nc2ccccc2/C1=C/c1c(N)n2c(S(=O)(=O)C(C)C)nsc2nc1=O	0	481	97*
SMILES	N-glyco inh	T cell HTS	ALR H2O2 inh
COc1ccc(N2C(=O)CSC2c2ccc(F)c(F)c2)cc1 (stereo not drawn)	-2	301	x
CC[C@]12c3[nH]c4ccc(Cl)cc4c3CCN1C(=O)[C@@H](CC(=O)NC/C=C(\C)CCC=C(C)C)C[C@@H]2C(=O)N1CCN(C(=O)C2CC2)CC1	-3	x	x
CCOC(=O)C1CCN(S(=O)(=O)c2csc(C(N)=O)c2)CC1	-1	329	0
Cc1cc2nc(-c3ccc(SCc4ccccc4C#N)nc3)[nH]c2cc1C	-2	454	-58
CN1CN(C)c2cccc3cccc1c23	x	353	98*
CNC(=O)c1ccsc1NC(=O)c1coc2ccccc2c1=O	1	284	38
Cc1ccc(C(=O)Nc2nc(-c3ccccn3)cs2)s1	1	793	87*
C[C@@H]1CN([C@@H](C)CO)C(=O)Cc2cc(NC(=O)Nc3ccc(C(F)(F)F)cc3)ccc2O[C@@H]1CN(C)S(=O)(=O)c1ccc(Cl)cc1	-7	106	-2
C[C@@H]1C(=O)O[C@H](C)[C@H]1C[C@@H](O)[C@](C)(O)C1CC[C@@]2(O)C3=CC(=O)[C@@H]4C[C@@H](O)[C@@H](O)C[C@]4(C)C3CC[C@]12C (stereo partly drawn)	2	339	-18
CCOC(=O)Nc1sc(NS(=O)(=O)c2ccc(C)cc2)nc1C	2	148	30
COC(=O)c1ccc(C2C(C(=O)c3cc4ccccc4o3)=C(O)C(=O)N2c2cc(C)on2)cc1 (stereo not drawn)	1	260	19
CCn1c(CNC(=O)Cc2ccc(OC)cc2)nnc1SCC(=O)c1ccc(Br)cc1	0	0	-9
O=C(NCc1ccccc1)/C(=C/c1ccco1)NC(=O)c1ccco1	0	242	93*
COc1ccc(/C=C(\C#N)C(=O)NCc2cccnc2)cc1OC	2	207	3
